A selection: hits, their analogues and other compounds. The true share with any hit is near 2.8%.
NPY-Y1 antag: antagonists of human neuropeptide Y receptor Y1 | HEK293-CNG Y1 cells, membrane potential fluorescence; NPY at EC95, then isoproterenol | inhibition, % at 3.6 µM | 200,000 compounds, 1% hits | AID 1040;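 active means inhibition above the campaign mean inhibition of all tested compounds plus 3 SD, cut at about 20% in these data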;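 further: 0% = DMSO wells given NPY plus isoproterenol and 100% = isoproterenol alone without NPY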
Target sequence (P25929 whole entry, looked up): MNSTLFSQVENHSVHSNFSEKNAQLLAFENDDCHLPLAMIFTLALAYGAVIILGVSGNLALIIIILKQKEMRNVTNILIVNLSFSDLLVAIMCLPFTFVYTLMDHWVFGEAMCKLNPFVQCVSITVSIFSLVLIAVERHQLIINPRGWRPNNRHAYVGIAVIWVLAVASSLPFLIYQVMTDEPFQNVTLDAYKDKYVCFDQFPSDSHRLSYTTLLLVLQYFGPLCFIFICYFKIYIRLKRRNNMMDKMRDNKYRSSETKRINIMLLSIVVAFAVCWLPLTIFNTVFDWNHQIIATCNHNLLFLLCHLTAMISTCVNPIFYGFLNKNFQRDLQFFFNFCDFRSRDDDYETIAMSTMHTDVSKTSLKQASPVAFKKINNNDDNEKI
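Material: HEK293 Y1/CNG channel cell line | Also added: NPY (25 nM), isoproterenol (1 µM), Ro 20-1724 (25 µM) | Compound: One concentration, 3.6 µM, in 0.4% DMSO | Schedule: 3 h dye uptake, 1 h room-temperature compound, 45 min post-isoproterenol | Signal: Membrane-potential fluorescent dye readout | Read-out: % inhibition of NPY effect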
NPY2 pot ag: potentiates or activates human NPY-Y2 receptor; P49146; cells expressing NPY-Y2, potentiator/agonist read-out; activation, % at 3.6 µM; 220,000 compounds, 0.45% hits; in the data active means activation above about 27%;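 further: cells stimulated with NPY near EC25 plus isoproterenol at EC100; 0% = vehicle plus submaximal agonist and 100% = vehicle plus saturating agonist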
Measles CPE: protection of cells from measles virus. Measles virus-infected cells, CPE protection, absorbance. protection (pct of control), % at 4 µM. 140,000 compounds, 1.5% hits; in the data active means protection mostly above about 24%, no sharp cut-off; inactive means mostly below about 26%
MDM2 E3 inh: blocks human Mdm2 ubiquitin ligase activity; Q00987; cell-based MDM2 ubiquitination luciferase reporter, 2 h; 0 = plate control, 100 = twice control, blank-subtracted; signal enhancement, % at 5 µM; 210,000 compounds, 0.11% hits;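 active means signal enhancement of 30% or more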;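 further: luminescence tracks abundance of the self-degrading MDM2-luciferase fusion protein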
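Material: stable MDM2–luciferase fusion reporter cells / Quantity: 2000 cells/well / Dosing: single 5 µM compound dose, 0.2% final DMSO / Buffer or medium: DMEM / Schedule: 4 h cell settling then 2 h compound exposure, 37 °C / Detection: luminescence with SteadyLite reagent, 15 min at room temperature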
NPY-Y1 PAM-ag: potentiators or agonists of human neuropeptide Y receptor Y1 | AID 1304 | activation, % at 3.6 µM | NPY-Y1 expressing cells, potentiator/agonist activation | 220,000 compounds, 0.37% hits; in the data active means activation above about 33%, passing the limit was not always enough;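 further: cells stimulated with NPY at EC10 then isoproterenol at EC100; 0% = low agonist plus stimulus and 100% = saturating agonist plus stimulus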
NPY Y2 blocker: antagonists of human neuropeptide Y receptor Y2; AID 793; P49146; NPY-Y2 expressing cells, antagonist mode; inhibition, % at 2.7 µM; 140,000 compounds, 0.99% hits; in the data active means inhibition above about 17%;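 further: 0% = vehicle with agonist challenge and 100% = reference antagonist with challenge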
* marks the source's active call; other numbers are inactive results.

Screening O=[N+]([O-])c1ccc(N2CCN(CCO)CC2)cc1Sc1nc2ccccc2[nH]1 returned NPY-Y1 antag -0.5, NPY2 pot ag 6.1, Measles CPE 8.7, MDM2 E3 inh 1.8, NPY-Y1 PAM-ag -4.8 and NPY Y2 blocker 1.2.
Screening O=C(COc1ccccc1)Nc1ccccc1N1CCN(c2ccc(F)cc2)CC1 returned NPY-Y1 antag 3.0, NPY2 pot ag 15.2, Measles CPE 4.6, MDM2 E3 inh -3.6, NPY-Y1 PAM-ag 3.2 and NPY Y2 blocker 4.4.
Screening O=C(c1cc(-c2cccs2)on1)N1CCN(c2ccc(F)cc2)CC1 returned NPY-Y1 antag 8.9, NPY2 pot ag 6.4, Measles CPE 5.3, MDM2 E3 inh 9.4, NPY-Y1 PAM-ag -4.1 and NPY Y2 blocker 8.7.
For CCN(CC)c1ccc(CNc2nc3ccccc3n2CCN2CCCCC2)cc1 the results were NPY-Y1 antag 13.6, NPY2 pot ag 43.5*, MDM2 E3 inh -22.3 and NPY-Y1 PAM-ag 45.1*.
CC(=O)OCCNc1cc(N2CCN(C)CC2)c2noc3c2c1C(=O)c1ccccc1-3 was read as NPY-Y1 antag -6.1, NPY2 pot ag 33.1*, Measles CPE 4.9, MDM2 E3 inh -35.1, NPY-Y1 PAM-ag 48.8* and NPY Y2 blocker -4.6.
O=C(N/N=C/c1ccc([N+](=O)[O-])o1)C1CC1 was read as NPY-Y1 antag -0.7, NPY2 pot ag -10.3, MDM2 E3 inh -7.8 and NPY-Y1 PAM-ag -7.0.
`O=[N+]([O-])c1cc(S(=O)(=O)N2CCCCC2)ccc1NCCCN1CCOCC1` gave NPY-Y1 antag 1.0, NPY2 pot ag -3.0, MDM2 E3 inh -6.9 and NPY-Y1 PAM-ag 6.1.
Cn1c(-c2ccc(Cl)cc2)cnc1NCc1cc2c(cc1[N+](=O)[O-])OCO2 was read as NPY-Y1 antag -7.6, NPY2 pot ag 47.5*, Measles CPE 6.8, MDM2 E3 inh -0.4, NPY-Y1 PAM-ag 47.4* and NPY Y2 blocker 0.1.
For O=C(CSc1ccc(-c2ccco2)nn1)NC1CCCC1 the results were NPY-Y1 antag 1.7, NPY2 pot ag 5.8, MDM2 E3 inh 32.5* and NPY-Y1 PAM-ag 4.9.
`COc1ccc(C)cc1NS(=O)(=O)c1ccc(NC(=O)CN(c2cc([N+](=O)[O-])ccc2C)S(C)(=O)=O)cc1` gave NPY-Y1 antag -9.5, NPY2 pot ag 26.9*, Measles CPE 16.4, MDM2 E3 inh -9.8, NPY-Y1 PAM-ag 40.3* and NPY Y2 blocker -2.7.
COc1ccc(C(=O)NCCSC2CCCCC2)cc1 was read as NPY-Y1 antag 7.3, NPY2 pot ag -6.0, Measles CPE 13.3, MDM2 E3 inh 40.5*, NPY-Y1 PAM-ag -10.2 and NPY Y2 blocker 2.7.
`COc1ccccc1S(=O)(=O)CC(O)COc1ccc(C#N)cc1` (stereo unspecified) gave NPY-Y1 antag 1.2, NPY2 pot ag -12.3, MDM2 E3 inh -3.2 and NPY-Y1 PAM-ag 8.0.
`COc1ccccc1NC(=O)Cn1c(CCC(=O)O)ccc1-c1ccc(C)cc1` gave NPY-Y1 antag 6.6, NPY2 pot ag 2.1, MDM2 E3 inh 2.5 and NPY-Y1 PAM-ag 23.3.
CCn1c(SCC(=O)Nc2cc(C)on2)nnc1-c1ccco1 was read as NPY-Y1 antag 0.0, NPY2 pot ag 7.2, Measles CPE 34.7*, MDM2 E3 inh -6.9, NPY-Y1 PAM-ag 14.1 and NPY Y2 blocker 0.0.
Cc1cccc(C)c1Nc1c(-c2ccc(N3CCOCC3)cc2)nc2cnccn12 was read as NPY2 pot ag 70.5*, MDM2 E3 inh -11.3 and NPY-Y1 PAM-ag 84.5*.
O=C(CSC1=NCCN1)C1COc2ccccc2O1 (stereo unspecified) was read as NPY-Y1 antag 3.2, NPY2 pot ag 4.8, Measles CPE 30.7*, MDM2 E3 inh -15.0, NPY-Y1 PAM-ag 3.4 and NPY Y2 blocker 2.5.
`O=c1[nH]nc(Sc2ncnc3sccc23)n1CCc1ccccc1` gave NPY-Y1 antag 12.1, NPY2 pot ag 1.6, Measles CPE 4.0, MDM2 E3 inh -8.3, NPY-Y1 PAM-ag -7.4 and NPY Y2 blocker 1.2.
Screening OCCNc1nc2ccccc2n1CCN1CCCCC1 returned NPY-Y1 antag 8.6, NPY2 pot ag -5.2, Measles CPE 46.7*, MDM2 E3 inh -12.0, NPY-Y1 PAM-ag -15.5 and NPY Y2 blocker 4.8.
`CN(CCOc1ccc(-c2ccn(S(=O)(=O)c3cccc4ccccc34)n2)cc1)c1ccccn1` gave NPY-Y1 antag 7.5, NPY2 pot ag -9.0, Measles CPE 44.4*, MDM2 E3 inh 5.7, NPY-Y1 PAM-ag -22.7 and NPY Y2 blocker 1.3.
Cn1ncc(Br)c1C(=O)OCC(=O)Nc1nc(-c2ccccc2)cs1 was read as NPY-Y1 antag 5.2, NPY2 pot ag -10.1, Measles CPE 35.2*, NPY-Y1 PAM-ag -35.0 and NPY Y2 blocker 7.4.
N=c1c2c3c(sc2ncn1Nc1ccccc1)CCC3 was read as NPY2 pot ag -7.2, MDM2 E3 inh -16.5 and NPY-Y1 PAM-ag 11.3.
COc1ccc(NC(=O)c2ccc(-c3nn(C)c(=O)c4ccccc34)cc2)cc1C(N)=O was read as NPY2 pot ag 4.8 and NPY-Y1 PAM-ag -2.6.
Screening CC1=CC(C)C2COC(c3ccc[n+](C)c3)C1C2C (stereo unspecified) returned NPY-Y1 antag 3.8, NPY2 pot ag 11.9, Measles CPE 57.5*, MDM2 E3 inh -3.0, NPY-Y1 PAM-ag -34.4 and NPY Y2 blocker 1.7.
For O=C(C(c1ccccc1)c1ccccc1)N1CCC(c2nc(-c3ccccc3Cl)no2)CC1 the results were NPY-Y1 antag 14.2, NPY2 pot ag -16.1, Measles CPE 37.0*, MDM2 E3 inh 0.8, NPY-Y1 PAM-ag -69.6 and NPY Y2 blocker 14.4.
`CSc1nsc(N/N=C/c2ccccc2)c1C#N` gave NPY-Y1 antag -5.8, NPY2 pot ag 16.2, MDM2 E3 inh -5.8 and NPY-Y1 PAM-ag 28.6.
For CCN(CC)CCn1c(=N)n(CC(O)COc2ccccc2)c2ccccc21 (stereo unspecified) the results were NPY2 pot ag -43.7, MDM2 E3 inh -14.5 and NPY-Y1 PAM-ag -44.4.
Screening Cc1cccc(NC(=O)CSc2nc(N)cc(N)n2)c1 returned NPY-Y1 antag -2.9, NPY2 pot ag 0.4, Measles CPE 13.0, NPY-Y1 PAM-ag 2.7 and NPY Y2 blocker -0.3.
For Cc1ccccc1CC1(CO)CCCN(C(=O)CCCN2CCCCC2=O)C1 (stereo unspecified) the results were NPY-Y1 antag 0.2, NPY2 pot ag 9.4, MDM2 E3 inh 6.2 and NPY-Y1 PAM-ag 12.9.
`COc1cccc(C(=O)N/N=c2\sc3ccccc3n2C)c1` gave NPY-Y1 antag 5.1, NPY2 pot ag 5.2, Measles CPE 25.9*, MDM2 E3 inh -0.5, NPY-Y1 PAM-ag -0.3 and NPY Y2 blocker 4.0.

Screening data: PubChem, several laboratories
